Experimental findings from ChEMBL document CHEMBL3867452, “Acylphloroglucinolated Catechin and Phenylethyl Isocoumarin Derivatives from Agrimonia pilosa” (J Nat Prod, 2016) are described below.

What is called pIC50 is the IC50 on a negative log10 scale, so that one unit is a factor of ten. Read a high pIC50 as a low IC50.

Data set [1] is filed under the species Mus musculus. Kind of data set: Cytotoxicity against mouse BV2 cells assessed as reduction in cell viability after 24 hrs by MTT assay. The conditions noted are these: bv-2, 24 h. The class given is toxicity, cell-based. The method, boiled down: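 BV2 microglia kept in DMEM with 10% FBS, penicillin 100 IU/mL and streptomycin, at 37.8 °C under 5% CO2. Cells were incubated 24 h in 96-well plates. Medium was then replaced with MTT 0.2 mg/mL for 3 h at 37.8 °C, and formazan was dissolved in DMSO. Absorbance read at 540 nm; viability given as percent of control.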
In general terms: Tetrazolium dyes change colour on reduction, which living cells bring about.

The test system of data set [2] is BV-2. Kind of data set: Inhibition of LPS-induced NO production in mouse BV2 cells preincubated for 1 hr followed by LPS addition measured after 24 hrs by Griess assay. In kind it is functional, cell-based. In short, it runs like this:
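BV2 cells seeded at 4 × 10^4 cells/well. Compounds were dissolved in DMSO, final DMSO under 0.1%. Pretreatment lasted 1 h, then LPS 500 ng/mL was added and cells incubated 24 h. Nitrite in the medium was measured by Griess assay. IC50 given as mean ± SD of three experiments; ω-nitro-L-arginine methyl ester served as positive control.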

pIC50: −log10 of the molar value.

In the case of `COc1c(C)c(O)c(Cc2c(O)cc(O)c3c2O[C@H](c2ccc(O)c(O)c2)[C@@H](O)C3)c(O)c1C(=O)C(C)C`, in data set [1], the Activity result is “Non-Toxic”. Besides, the pIC50 in data set [2] is 4.26.

Turning to `CCCC(=O)c1c(O)c(Cc2c(O)cc(O)c3c2O[C@H](c2ccc(O)c(O)c2)[C@@H](O)[C@@H]3c2c(O)cc(O)c3c2O[C@H](c2ccc(O)c(O)c2)[C@H](O)C3)c(O)c(C)c1OC`, the Activity result in data set [1] is “Non-Toxic”. The molecule also showed a pIC50 in data set [2] of 4.28 to 4.36.

In the case of `CCCC(=O)c1c(O)c(Cc2c(O)cc(O)c3c2O[C@H](c2ccc(O)c(O)c2)[C@@H](O)C3)c(O)c(C)c1OC`, the Activity entry in data set [1] is on record as “Non-Toxic”. Also, in data set [2], the pIC50 is 4.36 to 4.42.

Turning to `COc1c(C)c(O)c(Cc2c(O)cc(O)c3c2O[C@H](c2ccc(O)c(O)c2)[C@@H](O)[C@@H]3c2c(O)cc(O)c3c2O[C@H](c2ccc(O)c(O)c2)[C@H](O)C3)c(O)c1C(=O)C(C)C`, the Activity result in data set [1] is “Non-Toxic”. For the same molecule, the pIC50 in data set [2] was 4.42. The corresponding values for `CCC(C)C(=O)c1c(O)c(Cc2c(O)cc(O)c3c2O[C@H](c2ccc(O)c(O)c2)[C@@H](O)C3)c(O)c(C)c1OC` (stereo partly specified) are “Non-Toxic” and 4.22. On to `COC(=O)[C@@H](N)CCCNC(=N)N[N+](=O)[O-]` [L-NAME], for which the pIC50 in data set [2] was 4.61.
